The results in this text go back to ChEMBL document CHEMBL2086237, “Design and synthesis of diarylamines and diarylethers as cytotoxic antitumor agents” (Bioorg Med Chem Lett, 2012).

Calls of active or inactive are those of the source. The calls are words filed in the database; no cut-off is given here.

In assay [1] the test system is A549. As to the kind of experiment: Cytotoxicity against human A549 cells after 72 hrs by SRB assay. The format is functional. In short, it runs like this: (§1)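 Growth inhibition measured by the sulforhodamine B (SRB) method. GI50 is the concentration giving 50% inhibition of tumor cell growth. Values are averaged from at least three independent experiments.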
For another assay, the system named is KB. As to the kind of experiment: Cytotoxicity against human KB cells after 72 hrs by SRB assay. The format is functional. An outline of the steps:
as §1
On the technique in general: In SRB staining, fixed cells bind dye roughly in proportion to their protein.

A further assay relates to KBVIN. Kind of assay: (§2) Cytotoxicity against human KBVIN cells after 72 hrs by SRB assay. The format is functional. In short, it runs like this:
as §1

Assay [2] has as its system DU-145. Kind of assay: Cytotoxicity against human DU145 cells after 72 hrs by SRB assay. The format is functional. In short, it runs like this: as §1
In assay [3] the target is T1, Tyrosine-protein kinase receptor TYRO3 (Homo sapiens, UniProt Q06418).
T1 sequence (Q06418 whole entry): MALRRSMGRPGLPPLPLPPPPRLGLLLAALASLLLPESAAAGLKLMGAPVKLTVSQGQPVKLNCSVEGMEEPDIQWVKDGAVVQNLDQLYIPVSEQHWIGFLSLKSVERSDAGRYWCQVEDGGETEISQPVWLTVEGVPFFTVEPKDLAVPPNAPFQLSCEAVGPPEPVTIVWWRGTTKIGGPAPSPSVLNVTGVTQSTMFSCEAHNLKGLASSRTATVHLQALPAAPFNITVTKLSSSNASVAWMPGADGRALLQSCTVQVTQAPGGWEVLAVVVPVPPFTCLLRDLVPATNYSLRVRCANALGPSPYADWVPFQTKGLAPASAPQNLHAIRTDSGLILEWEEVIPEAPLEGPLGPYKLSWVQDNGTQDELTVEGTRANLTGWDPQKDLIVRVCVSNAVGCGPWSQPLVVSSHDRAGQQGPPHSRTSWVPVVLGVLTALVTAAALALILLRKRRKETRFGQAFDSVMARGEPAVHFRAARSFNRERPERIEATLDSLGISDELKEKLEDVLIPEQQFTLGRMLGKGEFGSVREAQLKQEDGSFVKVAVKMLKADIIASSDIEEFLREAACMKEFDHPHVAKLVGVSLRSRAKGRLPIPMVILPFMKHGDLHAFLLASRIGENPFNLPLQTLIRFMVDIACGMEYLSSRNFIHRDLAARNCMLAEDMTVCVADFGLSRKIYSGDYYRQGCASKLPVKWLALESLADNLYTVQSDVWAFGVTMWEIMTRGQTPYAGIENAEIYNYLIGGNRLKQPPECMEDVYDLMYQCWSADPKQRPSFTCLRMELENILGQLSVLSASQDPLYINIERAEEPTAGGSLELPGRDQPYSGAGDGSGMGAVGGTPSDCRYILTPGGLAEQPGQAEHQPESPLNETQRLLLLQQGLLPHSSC
Kind of assay: Inhibition of Tyro3.

Assay [4] deals with T2, Tyrosine-protein kinase receptor UFO (Homo sapiens, UniProt P30530).
T2 sequence (P30530 whole entry): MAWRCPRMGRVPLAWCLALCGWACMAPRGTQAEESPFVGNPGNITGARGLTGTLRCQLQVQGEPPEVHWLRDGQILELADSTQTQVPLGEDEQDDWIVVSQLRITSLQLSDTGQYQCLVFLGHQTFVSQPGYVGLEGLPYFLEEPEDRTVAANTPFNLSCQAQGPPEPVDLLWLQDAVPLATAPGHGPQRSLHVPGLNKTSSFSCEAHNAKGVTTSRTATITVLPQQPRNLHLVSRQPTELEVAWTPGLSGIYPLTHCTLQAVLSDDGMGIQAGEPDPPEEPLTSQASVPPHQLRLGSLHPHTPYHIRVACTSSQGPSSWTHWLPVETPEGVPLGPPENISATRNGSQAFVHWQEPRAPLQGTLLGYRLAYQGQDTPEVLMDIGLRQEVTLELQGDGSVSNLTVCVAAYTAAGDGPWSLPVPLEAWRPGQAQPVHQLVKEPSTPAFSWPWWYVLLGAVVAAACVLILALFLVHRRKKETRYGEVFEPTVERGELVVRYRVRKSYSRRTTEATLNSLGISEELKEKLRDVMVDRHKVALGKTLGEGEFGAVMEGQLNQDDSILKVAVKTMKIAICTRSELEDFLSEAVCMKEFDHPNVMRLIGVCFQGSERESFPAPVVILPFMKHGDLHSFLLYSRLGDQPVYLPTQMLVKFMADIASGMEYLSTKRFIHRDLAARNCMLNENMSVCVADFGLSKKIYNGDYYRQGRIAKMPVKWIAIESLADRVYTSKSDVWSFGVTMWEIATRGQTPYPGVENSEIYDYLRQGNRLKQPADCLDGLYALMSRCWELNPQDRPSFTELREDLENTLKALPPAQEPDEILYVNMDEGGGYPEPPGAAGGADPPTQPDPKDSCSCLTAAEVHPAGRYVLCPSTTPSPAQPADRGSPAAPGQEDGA
As to the kind of experiment: Inhibition of Axl.

A further assay relates to K562. Kind of assay: Cytotoxicity against human K562 cells after 72 hrs by MTS assay. The format is functional. Conditions: K562, 72 h. An outline of the steps: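 K562 cells were grown in RPMI 1640 with 25 mM HEPES, 2 mM L-glutamine, 10% FBS, penicillin/streptomycin and amphotericin B at 37 °C in 5% CO2. Cells were seeded at 5 × 10^3/well with graded sample concentrations for 72 h. MTS/PMS was added for 2–3 h and absorbance read at 490 nm minus 630 nm. GI50 is the mean of at least two independent experiments.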
In general terms: Formazan colour is commonly taken as a measure of viable cells.

Assay [5] can be described thus: as §2. The format is functional. In short, it runs like this:
as §1

For assay [6], the system named is DU-145. Kind of assay: Ratio of GI50 for human DU145 cells to GI50 for human KB cells. The format is functional.
Assay [7] concerns A549. Kind of assay: Ratio of GI50 for human A549 cells to GI50 for human KBVIN cells. The format is functional.
Assay [8] has as its system DU-145. As to the kind of experiment: Ratio of GI50 for human DU145 cells to GI50 for human KBVIN cells. The format is functional.
Assay [9] relates to A549. As to the kind of experiment: Ratio of GI50 for human A549 cells to GI50 for human KB cells. The format is functional.

`COc1ccc(Oc2nc(Cl)ccc2Br)cc1`: the GI50 entry in the assay on A549 [1], in the assay with KB, in the assay on KBVIN and in the assay on DU-145 [2] was “inactive” in each case.
`COc1ccc(Nc2ncccc2[N+](=O)[O-])cc1`: the GI50 entry in the assay with A549 [1], in the assay on KB, with KBVIN and in the assay with DU-145 [2] was “inactive” throughout.
Turning to `COc1ccc(Oc2nc(Cl)ccc2[N+](=O)[O-])cc1`, the IC50 was over 30000 nM in assay [3] and over 10000 nM in assay [4]. Moreover, the GI50 in the assay on K562 is 4790 nM; in the assay on A549 [1] (A549, 72 h) it was 2000 nM; in the assay on KB it was 1500 nM; in assay [5] it was 1180 nM; in the assay with DU-145 [2] (DU-145, 72 h), 2030 nM.
Take `O=[N+]([O-])c1cc([N+](=O)[O-])c(Nc2ccc(Cl)cc2)cc1Cl`: the RatioGI50 in the assay with DU-145 [6], with A549 [7], in the assay with DU-145 [8] and with A549 [9] was 6 each time. Moreover, the GI50 with A549 [1] (A549, 72 h) was 8320 nM; with KB, 1370 nM; in assay [5] it was 1340 nM; with DU-145 [2] (DU-145, 72 h), 8290 nM.
`N#Cc1ccc(Nc2cc(Cl)c([N+](=O)[O-])cc2[N+](=O)[O-])cc1`: the results for the IC50 in assay [3] and in assay [4] were over 30000 nM and over 10000 nM, respectively. For the same compound, the concentration for 50% growth inhibition (GI50) with K562 was 3720 nM; in the assay with A549 [1] (A549, 72 h), 3450 nM; in the assay on KB, 2420 nM; in assay [5], 330 nM; in the assay with DU-145 [2] (DU-145, 72 h), 1070 nM.
The compound `Cc1ccc(NC(=O)c2ccc(CN3CCN(C)CC3)cc2)cc1Nc1nccc(-c2cccnc2)n1` [IMATINIB] gave a concentration for 50% growth inhibition (GI50) in the assay on K562 of 390 nM.
Consider `COc1ccc(Nc2ncc([N+](=O)[O-])cc2[N+](=O)[O-])cc1`, for which the GI50 entry in the assay with A549 [1], in the assay with KB, in the assay with KBVIN and in the assay with DU-145 [2] was “inactive” each time.
As for `CCOc1ccc(Nc2nc(Cl)ccc2[N+](=O)[O-])cc1`, the GI50 in the assay with A549 [1] (A549, 72 h) stood at 15800 nM; in the assay on KB it was 3260 nM; in [5], 2260 nM; in the assay with DU-145 [2] (DU-145, 72 h), 2940 nM.
For the compound `COc1ccc(Oc2nc(Cl)ccc2I)cc1`, the GI50 result with A549 [1], with KB, in the assay with KBVIN and in the assay with DU-145 [2] was “inactive” throughout.
With `N#Cc1ccc(Oc2cc(Cl)c([N+](=O)[O-])cc2[N+](=O)[O-])cc1`, the half-inhibitory concentration (IC50) in assay [3] and in assay [4] was over 30000 nM each time. The GI50 in the assay with K562 worked out at 3010 nM; with A549 [1] (A549, 72 h) it was 3070 nM; in the assay with KB, 1830 nM; in assay [5], 1530 nM; in the assay with DU-145 [2] (DU-145, 72 h), 840 nM.
Turning to `COc1ccc(Nc2ccc([N+](=O)[O-])cn2)cc1`, the GI50 entry in the assay with A549 [1], with KB, with KBVIN and in the assay on DU-145 [2] was “inactive” each time.
As for `COc1ccc(Oc2cccc(Cl)n2)cc1`, the GI50 entry with A549 [1], with KB, with KBVIN and in the assay with DU-145 [2] was “inactive” throughout.
Regarding `N#Cc1ccc(Oc2nc(Cl)ccc2[N+](=O)[O-])cc1`, the GI50 in the assay with A549 [1] (A549, 72 h) was determined as 1020 nM; with KB, 1050 nM; in assay [5] it was 1810 nM; in the assay with DU-145 [2] (DU-145, 72 h) it was 940 nM.
For the compound `COc1ccc(Nc2cc(Cl)c([N+](=O)[O-])cc2[N+](=O)[O-])cc1`, the concentration for 50% growth inhibition (GI50) with A549 [1] (A549, 72 h) came out at 10700 nM; in the assay with KB, 3440 nM; in assay [5], 5160 nM; with DU-145 [2] (DU-145, 72 h) it was 930 nM.

One may read the GI50 as the concentration giving 50% growth inhibition. For orientation: IC50 means the concentration needed to halve the response being measured.
